Assay results: ChEMBL document CHEMBL4138300 (ACS Med Chem Lett, 2018)
Activity calls are given as the source filed them. The calls are words filed in the database; no cut-off is given here.

What was measured:
[1] = test system: Pfeiffer; experiment: Cytotoxicity against human Pfeiffer cells assessed as decrease in cell viability after 5 days by CellTiter-Glo reagent based luminescence assay; type: functional; settings: 120 h
[2] = Stability of the compound in human liver microsomes; type: ADME, microsome
[3] = Stability of the compound in rat liver microsomes; type: ADME, microsome
[4] = target: EZH2 (Homo sapiens); experiment: Inhibition of human N-terminal His-tagged EZH2/flag-tagged EED/SUZ12/AEBP2/RBAP48 A677G mutant (2 to end residues) expressed in baculovirus infected Sf9 insect cells using histone H3 (1 to 50 residues)-GGK as substrate after 2 hrs in presence of SAM by fluorescence assay
[5] = Half life in human liver microsomes; type: ADME, microsome
[6] = Half life in rat liver microsomes; type: ADME, microsome
[7] = Cmax in Sprague-Dawley rat at 5 mg/kg administered via oral gavage; type: ADME, organism-based; design: dose 5 mg/kg, route oral; settings: in vivo
Method in brief: (§1)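 Single oral dose given as a CMC-Na suspension: rats 5 mg/kg, mice 10 mg/kg. Oral bioavailability was set against the matching iv arm (rats 0.5 mg/kg, mice 1.0 mg/kg).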

[8] = AUC (0 to t) in Sprague-Dawley rat at 5 mg/kg administered via oral gavage; type: ADME, organism-based; settings: in vivo; method in brief: as §1
[9] = Half life in Sprague-Dawley rat at 5 mg/kg administered via oral gavage; type: ADME, organism-based; settings: in vivo; method in brief: as §1
[10] = Apparent clearance during terminal phase in Sprague-Dawley rat at 5 mg/kg administered via oral gavage; type: ADME, organism-based; settings: in vivo, read-out: CLz/F; method in brief: as §1
[11] = Apparent volume of distribution during terminal phase in Sprague-Dawley rat at 5 mg/kg administered via oral gavage; type: ADME, organism-based; settings: in vivo, read-out: Vz/F; method in brief: as §1
[12] = Mean residence time (0 to infinity) in Sprague-Dawley rat at 5 mg/kg administered via oral gavage; type: ADME, organism-based; settings: in vivo; method in brief: as §1
[13] = Oral bioavailability in Sprague-Dawley rat at 5 mg/kg administered via gavage; type: ADME, organism-based; settings: in vivo; method in brief: as §1
[14] = AUC (0 to t) in Sprague-Dawley rat at 0.5 mg/kg, iv; type: ADME, organism-based; settings: in vivo
Method in brief: (§2)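 Single intravenous dose: rats 0.5 mg/kg, mice 1.0 mg/kg. Plasma exposure and terminal-phase parameters were calculated from the concentration–time profile. These serve as the iv reference for bioavailability.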

[15] = test system: Rattus norvegicus; experiment: Apparent volume of distribution during terminal phase in Sprague-Dawley rat at 0.5 mg/kg, iv; type: ADME, organism-based; settings: in vivo; method in brief: as §2
[16] = Mean residence time (0 to infinity) in Sprague-Dawley rat at 0.5 mg/kg, iv; type: ADME, organism-based; settings: in vivo; method in brief: as §2
[17] = Cmax in ICR mouse at 10 mg/kg administered via oral gavage; type: ADME, organism-based; design: dose 10 mg/kg, route oral; settings: in vivo; method in brief: as §1
[18] = AUC (0 to t) in ICR mouse at 10 mg/kg administered via oral gavage; type: ADME, organism-based; settings: in vivo; method in brief: as §1
[19] = Half life in ICR mouse at 10 mg/kg administered via oral gavage; type: ADME, organism-based; settings: in vivo; method in brief: as §1
[20] = Apparent clearance during terminal phase in ICR mouse at 10 mg/kg administered via oral gavage; type: ADME, organism-based; settings: in vivo, read-out: CLz/F; method in brief: as §1
[21] = Apparent volume of distribution during terminal phase in ICR mouse at 10 mg/kg administered via oral gavage; type: ADME, organism-based; settings: in vivo, read-out: Vz/F; method in brief: as §1
[22] = Mean residence time (0 to infinity) in ICR mouse at 10 mg/kg administered via oral gavage; type: ADME, organism-based; settings: in vivo; method in brief: as §1
[23] = Oral bioavailability in ICR mouse at 10 mg/kg administered via gavage; type: ADME, organism-based; settings: in vivo; method in brief: as §1
[24] = AUC (0 to t) in ICR mouse at 1 mg/kg, iv; type: ADME, organism-based; settings: in vivo; method in brief: as §2
[25] = test system: Mus musculus; experiment: Apparent volume of distribution during terminal phase in ICR mouse at 1 mg/kg, iv; type: ADME, organism-based; settings: in vivo; method in brief: as §2
[26] = Mean residence time (0 to infinity) in ICR mouse at 1 mg/kg, iv; type: ADME, organism-based; settings: in vivo; method in brief: as §2
[27] = Protein binding in human plasma; type: ADME, cell-free; settings: read-out: PPB (converted)
[28] = Protein binding in rat plasma; type: ADME, cell-free; settings: read-out: PPB (converted)
[29] = Protein binding in mouse plasma; type: ADME, cell-free; settings: read-out: PPB (converted)
[30] = target: T1, Histone-lysine N-methyltransferase EZH2 (Homo sapiens, UniProt Q15910); experiment: Inhibition of EZH2 in human Pfeiffer cells assessed as reduction in H3K27 trimethylation after 3 days by Western blot analysis; type: cell-based
[31] = target: T1, Histone-lysine N-methyltransferase EZH2; experiment: Inhibition of EZH2 in human WSU-DLCL2 cells assessed as reduction in H3K27 trimethylation after 3 days by Western blot analysis; type: cell-based
Target sequence in this assay (Q15910 whole entry): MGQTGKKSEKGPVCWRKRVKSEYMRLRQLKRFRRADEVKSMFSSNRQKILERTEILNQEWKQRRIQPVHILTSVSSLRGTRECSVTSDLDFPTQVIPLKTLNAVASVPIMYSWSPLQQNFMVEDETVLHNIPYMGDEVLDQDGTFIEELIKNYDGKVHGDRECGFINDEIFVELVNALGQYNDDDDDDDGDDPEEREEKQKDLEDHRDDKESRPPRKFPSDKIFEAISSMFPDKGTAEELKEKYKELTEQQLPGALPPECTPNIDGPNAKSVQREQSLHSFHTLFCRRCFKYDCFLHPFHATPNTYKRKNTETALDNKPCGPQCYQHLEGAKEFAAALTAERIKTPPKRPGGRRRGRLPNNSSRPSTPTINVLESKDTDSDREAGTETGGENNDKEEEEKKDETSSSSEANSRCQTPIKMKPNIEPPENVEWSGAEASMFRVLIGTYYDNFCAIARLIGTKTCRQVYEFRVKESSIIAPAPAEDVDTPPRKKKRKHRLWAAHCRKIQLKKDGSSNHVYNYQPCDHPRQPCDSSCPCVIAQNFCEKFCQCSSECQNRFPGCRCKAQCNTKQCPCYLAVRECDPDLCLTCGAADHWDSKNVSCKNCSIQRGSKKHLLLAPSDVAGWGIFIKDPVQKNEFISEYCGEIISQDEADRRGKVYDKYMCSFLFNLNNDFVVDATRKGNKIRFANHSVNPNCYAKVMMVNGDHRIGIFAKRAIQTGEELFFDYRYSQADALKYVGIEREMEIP

[32] = test system: Pfeiffer; experiment: Antitumor activity against human Pfeiffer cells xenografted in athymic nude mouse assessed as tumor growth inhibition administered po qd for 20 days measured twice per week; type: functional, organism-based
Method in brief: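 Pfeiffer xenografts were grown to about 150-200 mm³ before dosing. Compound was given orally once daily for 20 days at 10, 30 or 100 mg/kg. A reference EZH2 inhibitor (100 mg/kg) was run alongside. Tumor size reduction was the efficacy read-out.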

[33] = test system: Pfeiffer; experiment: Antitumor activity against human Pfeiffer cells xenografted in athymic nude mouse assessed as tumor growth inhibition at 10 mg/kg, po qd administered for 20 days measured twice per week; type: functional; settings: 480 h, read-out: TGI
Method in brief: (§3)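 Pfeiffer xenografts were grown to about 150-200 mm³ before dosing. The compound was given orally once daily for 20 days at the dose in each line (10, 30 or 100 mg/kg), with a reference EZH2 inhibitor dosed at 100 mg/kg. Tumor growth inhibition was expressed as percent reduction in tumor size.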

[34] = test system: Pfeiffer; experiment: Antitumor activity against human Pfeiffer cells xenografted in athymic nude mouse assessed as tumor growth inhibition at 30 mg/kg, po qd administered for 20 days measured twice per week; type: functional; settings: 480 h, read-out: TGI; method in brief: as §3
[35] = test system: Pfeiffer; experiment: Antitumor activity against human Pfeiffer cells xenografted in athymic nude mouse assessed as tumor growth inhibition at 100 mg/kg, po qd administered for 20 days measured twice per week; type: functional; method in brief: as §3
[36] = test system: Mus musculus; experiment: Toxicity in athymic nude mouse xenografted with human Pfeiffer cells assessed as body weight loss at 10 to 100 mg/kg, po qd administered for 20 days measured twice per week; type: organism-based; settings: in vivo, 480 h

Compound: CCc1c(N(CC)C2CCOCC2)cc2oc(CN3CCN(C)CC3)cc2c1C(=O)NCc1c(OC)cc(C)[nH]c1=O
- IC50 [1]: 8 nM
- Stability [2]: Stable
- Stability [3]: Stable
- IC50 [4]: 0.1 nM

Compound: CCN(c1cc2occc2c(C(=O)NCc2c(OC)cc(C)[nH]c2=O)c1C)C1CCOCC1
- IC50 [1]: 20 nM
- IC50 [4]: 4 nM

Compound: CCc1c(N(CC)C2CCOCC2)cc2oc(CN3CCCCC3)cc2c1C(=O)NCc1c(OC)cc(C)[nH]c1=O
- IC50 [1]: 2 nM
- Stability [2]: Stable
- Stability [3]: Stable
- IC50 [4]: 6.4 nM

Compound: CCN(c1cc2oc(C#N)cc2c(C(=O)NCc2c(OC)cc(C)[nH]c2=O)c1C)C1CCOCC1
- IC50 [1]: 17 nM
- IC50 [4]: 0.8 nM

Compound: CCc1c(N(CC)C2CCOCC2)cc2oc(CN3CCOCC3)cc2c1C(=O)NCc1c(C)cc(C)[nH]c1=O
- IC50 [1]: 14 nM
- Stability [2]: Stable
- Stability [3]: Stable
- IC50 [4]: 4.6 nM

Compound: CCN(c1cc2oc(C)cc2c(C(=O)NCc2c(C)cc(C)[nH]c2=O)c1C)C1CCOCC1
- IC50 [1]: 21 nM
- IC50 [4]: 3.8 nM

Compound: CCc1c(N(CC)C2CCOCC2)cc2oc(C3CCN(C(C)C)CC3)cc2c1C(=O)NCc1c(C)cc(C)[nH]c1=O
- IC50 [1]: 6 nM
- half-life [5]: > 30 min
- half-life [6]: > 30 min
- Cmax [7]: 93 ng/mL
- AUC(0-t) [8]: 239 ng·h/mL
- half-life [9]: 60 min
- CL/F [10]: 287 mL/min/kg
- Vd/F [11]: 24.1 L/kg
- MRT inf [12]: 3 h
- bioavailability [13]: 9%
- AUC(0-t) [14]: 325 ng·h/mL
- Vz/F [15]: 2556 mL/kg
- MRT inf [16]: 1 h
- Cmax [17]: 257 ng/mL
- AUC(0-t) [18]: 774 ng·h/mL
- half-life [19]: 78 min
- CL/F [20]: 202 mL/min/kg
- Vd/F [21]: 21.9 L/kg
- MRT inf [22]: 2.7 h
- bioavailability [23]: 16%
- AUC(0-t) [24]: 483 ng·h/mL
- Vz/F [25]: 3679 mL/kg
- MRT inf [26]: 1.3 h
- fraction unbound [27]: 0.061
- fraction unbound [28]: 0.06
- fraction unbound [29]: 0.073
- IC50 [30]: 8 nM
- inhibition [30]: Dose-dependent effect
- IC50 [31]: 55 nM
- TGI [32]: Dose-dependent effect
- inhibition in vivo at 10 mg/kg [33]: 28%
- inhibition in vivo at 30 mg/kg [34]: 83%
- inhibition in vivo at 100 mg/kg ([35]; 480 h, read-out: TGI): 97%
- Activity [36]: Non-Toxic

Compound: CCN(c1cc2occc2c(C(=O)NCc2ccc(C)[nH]c2=O)c1Cl)C1CCOCC1
- IC50 [1]: 150 nM
- IC50 [4]: 6.5 nM

Compound: CCc1c(N(CC)C2CCOCC2)cc2oc(CN3CCOCC3)cc2c1C(=O)NCc1c(OC)cc(C)[nH]c1=O
- IC50 [1]: 3 nM
- Stability [2]: Stable
- Stability [3]: Stable
- IC50 [4]: 7.8 nM

Compound: CCN(c1cc2oc(F)cc2c(C(=O)NCc2c(OC)cc(C)[nH]c2=O)c1C)C1CCOCC1
- IC50 [1]: 160 nM
- IC50 [4]: 4.1 nM

Compound: CCN(c1cc2occc2c(C(=O)NCc2c(OC)cc(C)[nH]c2=O)c1C(F)(F)F)C1CCOCC1
- IC50 [4]: 2000 nM

Compound: CCN(c1cc(C(=O)NCc2c(OC)cc(C)[nH]c2=O)c2ccoc2c1)C1CCOCC1
- IC50 [1]: > 5000 nM
- IC50 [4]: 331 nM

Compound: CCN(c1cc2oc(Cl)cc2c(C(=O)NCc2c(OC)cc(C)[nH]c2=O)c1C)C1CCOCC1
- IC50 [1]: 21 nM
- IC50 [4]: 0.4 nM

Compound: CCN(c1cc2occ(C)c2c(C(=O)NCc2c(OC)cc(C)[nH]c2=O)c1C)C1CCOCC1
- IC50 [1]: 1300 nM
- IC50 [4]: 5.9 nM

Compound: CCc1c(N(CC)C2CCOCC2)cc2oc(C3CCN(C)CC3)cc2c1C(=O)NCc1c(C)cc(C)[nH]c1=O
- IC50 [1]: 7 nM
- half-life [5]: > 60 min
- half-life [6]: > 60 min
- AUC(0-t) [18]: 439 ng·h/mL
- IC50 [4]: 6.1 nM

Compound: CCN(c1cc2oc(C3CC3)cc2c(C(=O)NCc2c(OC)cc(C)[nH]c2=O)c1C)C1CCOCC1
- IC50 [1]: 11 nM
- IC50 [4]: 0.5 nM

Compound: CCN(c1cc2sccc2c(C(=O)NCc2c(C)cc(C)[nH]c2=O)c1C)C1CCOCC1
- IC50 [1]: 1830 nM
- IC50 [4]: 6 nM

Compound: CCN(c1cc2oc(C(F)(F)F)cc2c(C(=O)NCc2c(OC)cc(C)[nH]c2=O)c1C)C1CCOCC1
- IC50 [1]: 17 nM
- IC50 [4]: 2.7 nM

Compound: CCN(c1cc2occc2c(C(=O)NCc2c(C(F)(F)F)cc(C)[nH]c2=O)c1C)C1CCOCC1
- IC50 [1]: 3300 nM
- IC50 [4]: 4.6 nM

Compound: CCN(c1cc2oc(C)cc2c(C(=O)NCc2c(OC)cc(C)[nH]c2=O)c1C)C1CCOCC1
- IC50 [1]: 14 nM
- IC50 [4]: 2.9 nM

Compound: CCc1c(N(CC)C2CCOCC2)cc2occc2c1C(=O)NCc1c(OC)cc(C)[nH]c1=O
- IC50 [1]: 15 nM
- IC50 [4]: 3.3 nM

Compound: CCc1cc(C)[nH]c(=O)c1CNC(=O)c1c(C)c(N(CC)C2CCOCC2)cc2occc12
- IC50 [1]: 220 nM
- IC50 [4]: 0.6 nM

Compound: CCN(c1cc2occc2c(C(=O)NCc2c(C)cc(C)[nH]c2=O)c1C)C1CCOCC1
- IC50 [1]: 240 nM
- IC50 [4]: 4 nM

Compound: CCN(c1cc(-c2ccc(CN3CCOCC3)cc2)cc(C(=O)NCc2c(C)cc(C)[nH]c2=O)c1C)C1CCOCC1 [TAZEMETOSTAT]
- IC50 [1]: 38 nM
- TGI [35]: Active
- Activity [36]: Non-Toxic
